According to ChEMBL document CHEMBL2086291, “Antitumor agent calixarene 0118 targets human galectin-1 as an allosteric inhibitor of carbohydrate binding” (J Med Chem, 2012):
The source made the active and inactive calls. No cut-off for these calls is given here.

What was measured:
Galectin-1 [1] = target: T1, Galectin-1 (Homo sapiens, UniProt P09382); experiment: Binding affinity to Galectin-1 in human Jurkat E6-1 cells surface glycans assessed as attenuation of agglutination at 20 uM by morphometric analysis; assay type: cell-based
T1 sequence (P09382 whole entry): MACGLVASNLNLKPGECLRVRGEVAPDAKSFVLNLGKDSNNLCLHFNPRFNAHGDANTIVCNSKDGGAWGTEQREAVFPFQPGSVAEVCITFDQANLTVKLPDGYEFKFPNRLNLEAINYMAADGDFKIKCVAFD
Outline: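 Jurkat E6.1 cells (2 × 10^6 per 200 μL RPMI 1640) agglutinated with 1 μM gal-1 and incubated at 22 °C in medium alone or with 20 μM compound. Agglutination imaged by inverted phase microscopy, then digitally quantified by pixel-based morphometric analysis.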

SK-HEP1 = experiment: Cytotoxicity against human SKHEP1 cells assessed as cell viability by MTT assay; assay type: functional, cell-based
Outline: (§1)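 Cells grown as monolayers in RPMI with 10% FCS and 2 mM glutamine at 37 °C, 5% CO2, seeded at 2 × 10^3 cells/well. Then 72 h drug exposure and 48 h wash-out, followed by 0.4 mg/mL MTT for 4 h at 37 °C. Formazan dissolved in DMSO, absorbance read at 560 nm, and IC50 determined per cell line.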

DU-145 = experiment: Cytotoxicity against human DU145 cells assessed as cell viability by MTT assay; assay type: functional, cell-based; outline: as §1
HEp-2 = experiment: Cytotoxicity against human Hep2 cells assessed as cell viability by MTT assay; assay type: functional, cell-based; outline: as §1
COLO 205 [2] = experiment: Cytotoxicity against human COLO205-R cells assessed as cell viability by MTT assay; assay type: functional, cell-based; outline: as §1
COLO 205 [3] = experiment: Cytotoxicity against human COLO205-S cells assessed as cell viability by MTT assay; assay type: functional, cell-based; outline: as §1
HT-29 = experiment: Cytotoxicity against human HT-29 cells assessed as cell viability by MTT assay; assay type: functional, cell-based; outline: as §1
SQ20B = experiment: Cytotoxicity against human SQ20B cells assessed as cell viability by MTT assay; assay type: functional, cell-based; outline: as §1
Galectin-1 [4] = target: T1, Galectin-1; experiment: Binding affinity to human [15N]-labelled Galectin-1 at 60 uM by heteronuclear NMR spectroscopy analysis
Outline: (§2)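 Uniformly 15N-labeled recombinant human gal-1 was expressed in E. coli BL21(DE3) and dissolved at 1 mg/mL in 20 mM potassium phosphate, pH 7.0, 50 μM EDTA, 95% H2O/5% D2O. Compound was titrated and followed by 1H-15N HSQC, reading resonance broadening and intensity changes. Averaged intensity change was plotted against free ligand, with bound ligand estimated from total gal-1 monomer (60 μM).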

Galectin-1 [5] = target: T1, Galectin-1; experiment: Binding affinity to human [15N]-labelled Galectin-1 by heteronuclear NMR spectroscopy analysis; outline: as §2
Galectin-1 [6] = target: T1, Galectin-1; experiment: Inhibition of lactose binding to human [15N]-labelled Galectin-1 at molar ratio of 1:5 Gal1:compound by heteronuclear NMR spectroscopy analysis
Galectin-1 [7] = target: T1, Galectin-1; experiment: Inhibition of FITC-conjugated human Galectin-1binding to CD4+ cell surface glycans of gal1 -/- mouse after 30 mins by flow cytometry
Outline: (§3)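 Splenocytes from gal-1−/− mice, with RBCs lysed in ACK for 5 min on ice. Cells stained with lineage antibodies for 40 min on ice, then given FITC-gal-1 (0.1 or 0.2 μM; FITC:protein labeling ratio 10:1) with or without compound for 30 min on ice. Binding read by multiparameter flow cytometry gated on CD4+, CD8+ and CD31+ cells.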

Galectin-1 [8] = target: T1, Galectin-1; experiment: Inhibition of FITC-conjugated human Galectin-1binding to CD8+ cell surface glycans of gal1 -/- mouse after 30 mins by flow cytometry; outline: as §3
Galectin-1 [9] = target: T1, Galectin-1; experiment: Inhibition of FITC-conjugated human Galectin-1binding to CD31+ endothelial cell surface glycans of gal1 -/- mouse after 30 mins by flow cytometry; outline: as §3
Galectin-1 [10] = target: T1, Galectin-1; experiment: Inhibition of FITC-conjugated human Galectin-1binding to CD4+ cell surface glycans of gal1 -/- mouse at 20 uM after 30 mins by flow cytometry; outline: as §3
Galectin-1 [11] = target: T1, Galectin-1; experiment: Inhibition of FITC-conjugated human Galectin-1binding to CD8+ cell surface glycans of gal1 -/- mouse at 20 uM after 30 mins by flow cytometry; outline: as §3
Galectin-1 [12] = target: T1, Galectin-1; experiment: Inhibition of FITC-conjugated human Galectin-1binding to CD4+ cell surface glycans of gal1 -/- mouse at 100 uM after 30 mins by flow cytometry; outline: as §3
Galectin-1 [13] = target: T1, Galectin-1; experiment: Inhibition of FITC-conjugated human Galectin-1binding to CD8+ cell surface glycans of gal1 -/- mouse at 100 uM after 30 mins by flow cytometry; outline: as §3
Galectin-1 [14] = target: T1, Galectin-1; experiment: Inhibition of FITC-conjugated human Galectin-1binding to CD31+ endothelial cell surface glycans of gal1 -/- mouse at 20 uM after 30 mins by flow cytometry; outline: as §3
Galectin-1 [15] = target: T1, Galectin-1; experiment: Inhibition of FITC-conjugated human Galectin-1binding to CD31+ endothelial cell surface glycans of gal1 -/- mouse at 100 uM after 30 mins by flow cytometry; outline: as §3

Activity (Galectin-1 [1]): 80%
Activity (Galectin-1 [4]): 50%
Kd (Galectin-1 [5]): 30 µM
inhibition (Galectin-1 [6]): Active
inhibition (Galectin-1 [7]): Dose-dependent effect
inhibition (Galectin-1 [8]): Dose-dependent effect
inhibition (Galectin-1 [9]): Dose-dependent effect
inhibition (Galectin-1 [10]): 80%
inhibition (Galectin-1 [11]): 80%
inhibition (Galectin-1 [12]): 100%
inhibition (Galectin-1 [13]): 100%
inhibition (Galectin-1 [14]): 50%
inhibition (Galectin-1 [15]): 70%
Structure (SMILES): CN(C)CCNC(=O)COc1c2cccc1Cc1cccc(c1OCC(=O)NCCN(C)C)Cc1cccc(c1OCC(=O)NCCN(C)C)Cc1cccc(c1OCC(=O)NCCN(C)C)C2 [OTX-008]
Activity (SK-HEP1): Dose-dependent effect
Activity (DU-145): Dose-dependent effect
Activity (HEp-2): Dose-dependent effect
Activity (COLO 205 [2]): Dose-dependent effect
Activity (COLO 205 [3]): Dose-dependent effect
Activity (HT-29): Dose-dependent effect
Activity (SQ20B): Dose-dependent effect
